Measured values published in PubChem BioAssay.
Unmarked numbers belong to inactive results. Records with an inconclusive call do not appear. Calls of active or inactive are those of the source.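 Rule for the calls, unless noted: active = inhibition over a set limit, the all-compound mean plus 3 SD, in both replicate runs; inconclusive = over that limit in just one replicate run; inactive = at or under that limit in both runs.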

Assays:
[1] = OD615 S. cerevisiae growth inhibition, permissive medium, pilot counter-assay, permissive growth control for S. cerevisiae lifespan shortening project (AID 705;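 active = growth inhibition above 25% in both replicates, a cutoff set 3 SD above the mean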); details: OD615, 24 h, at 10 µM, stronger effect = higher value
In short: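 Material: engineered DeaD yeast; Compound: one dose 10 µM, DMSO 0.25% final; Detection: absorbance (optical density) at 615 nm; Buffer or medium: permissive raffinose/galactose medium; Timing: 24 h exposure, 30 °C.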

[2] = Restrictive medium S. cerevisiae growth inhibition, OD615, pilot screen of yeast lifespan reduction project, restrictive growth control (AID 706;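 active = growth inhibition above a set limit, 3 SD over mean compound inhibition, in both replicates, cut at about 43% in these data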;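 note: modified DeaD lifespan yeast strain shifted to restrictive glucose medium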); details: OD615, 48 h, at 10 µM, stronger effect = higher value
In short: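 Buffer or medium: restrictive glucose medium (CSMM-D); test system: modified S. cerevisiae; doses: single dose of 10 µM compound final, 0.25% DMSO; schedule: 48 h compound exposure at 30 °C; detection: absorbance (optical density) measured at 615 nm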

[3] = viability gain of MRP-1-high H69AR cells under doxorubicin, pilot screen, MRP-1 activator project, CellTiter-Glo, duplicate (AID 807;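 active = viability increase at or above a cutoff of the median across tested compounds plus 3 SD, cut at about 8.5% in these data, passing the limit was not always enough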;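 note: compound pretreatment 18-22 h then 72 h combined with doxorubicin; 0% = doxorubicin alone and 100% = vehicle without doxorubicin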); details: H69AR viability with doxorubicin, CellTiter-Glo luminescence; at 10 µM; stronger effect = higher value
[4] = growth suppression of beta-catenin knockout HCT116, pilot screen, human colon tumor cells (AID 823;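 active = cell viability at or below a set limit in both duplicate runs, the limit being the all-compound median minus 4 SD, cut at about 23% in these data, passing the limit was not always enough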;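 note: 0% = wells killed by 20 µM Hyamine and 100% = untreated DMSO cell wells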); details: CellTiter-Glo, 60 h, at 10 µM, stronger effect = lower value
[5] = growth suppression of PTEN-deleted HCT116, pilot screen, cell-based, HCT116 clonal line, CellTiter-Glo (AID 824;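 active = viability at or below 27.92% in each of two runs, the all-compound median minus 4 SD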;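 note: 0% = 20 µM Hyamine control and 100% = vehicle cell control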); details: 60 h, at 10 µM, stronger effect = lower value
[6] = inhibitors of the yeast RAM network, pilot screen, dse1pr::URA3 reporter, 5-FOA selection (AID 869);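 note: 0% = DMSO wells with no growth and 100% = 10 µM 1-NA-PP1 with full growth; RAM network block rescues cells from 5-FOA so hits raise OD615 growth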; details: S. cerevisiae dse1pr::URA3 5-FOA growth, OD615, 2 d; at 10 µM; stronger effect = higher value; strain carries analog-sensitive mutant Cbk1 kinase
[7] = RAM signaling pathway blockade in yeast – S. cerevisiae, Pdr1DBD-CYC8 efflux-inhibited sensitized strain, primary screen (AID 1298;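 active = RAM network inhibition above 8.4% in each of two replicates, 3 SD over the compound average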;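 note: 0% = DMSO untreated cells without growth and 100% = 10 µM 1-NA-PP1 full growth; higher means more yeast growth rescued from 5-FOA killing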); details: S. cerevisiae cbk1-as DSE1-URA3 strain, 5-FOA growth OD615, 2 d; at 50 µM; stronger effect = higher value

Structure (SMILES) | growth inhibition [1] | growth inhibition [2] | viability increase [3] | viability [4] | viability [5] | inhibition [6] | RAM network inhibition [7]
Cc1cccn2cc(-c3ccc(F)cc3)nc12 | 1.97% | 15.1% | -4.81% | 87.2% | 82.9% | 1.56% | -1.54%
O=C(CCC1CC(=O)Nc2ccccc21)NCc1cccnc1 (centres undefined) | -10.7% | -2.23% | -1.06% | 102% | 90.5% | 1.1% | 12.5%
Brc1ccc(C2Nc3cccc4cccc(c34)N2)o1 | -13.8% | -9.64% | -0.34% | 85.9% | 92.5% | 2.66% | 1.71%
CC(=O)Oc1cc2c(C(=O)NCc3ccncc3)c(C)oc2c2ccccc12 | -15.1% | -16.8% | -3.14% | 90.9% | 95.8% | 0.64% | 8.02%
CCC(CC)C(=O)NCCc1cc2ccc(C)c(C)c2[nH]c1=O | -14.2% | -21.4% | -1.66% | 103% | 96.6% | 1.66% | 2.56%
N#Cc1ccccc1Cn1c(=O)n(-c2ccc(CC(=O)NCc3ccco3)cc2)c(=O)c2sccc21 | -3.44% | 3.28% | -1.7% | 97.8% | 99.6% | 2.13% | 4.46%
CCN1CCN(C(=O)CS(=O)(=O)Cc2nc(-c3ccc(C)cc3)oc2C)CC1 | -5.05% | 3.62% | -0.17% | 85.2% | 87.8% | 0.805% | 2.7%
Cc1ccc(C2=CC(c3ccc(N(C)C)cc3)n3nnnc3N2)cc1 (centres undefined) | -10.6% | 7.92% | -4.61% | 84% | 77.3% | 2.63% | -0.47%
Cn1c(=O)[nH]c(=O)c2c1nc(N1CCC(Cc3ccccc3)CC1)n2Cc1ccccc1 | -19.2% | -10.1% | -6.11% | 82.8% | 69.5% | 2.9% | 3.08%
CCN(CC)S(=O)(=O)c1ccc(-c2nnc3sc4cccc(C)c4n23)cc1 | -22.7% | -11.5% | -2.97% | 73.4% | 72.9% | 2% | 3.69%
Nc1nc(-c2ccc3c(c2)CCCC3)cs1 | 2.05% | 29.1% | -0.58% | 86.2% | 88.2% | 0.275% | 2.64%
COc1ccc(Cl)cc1N(CC(=O)Nc1ccc2c(c1)OCO2)S(C)(=O)=O | -15.1% | -11.7% | -3.17% | 92.6% | 89.4% | 0.79% | 2.18%
COc1ccc(C(=O)N2CCN(C(=O)c3ccco3)CC2)cc1 | 1.98% | 6.93% | -2.64% | 100% | 98.8% | 1.56% | 4.49%
CCCNC(=O)C(Cc1ccccc1)NS(=O)(=O)c1ccc2c(c1)CCC(=O)N2 (centres undefined) | -5.35% | -3.94% | 0.26% | 101% | 102% | 0.755% | 1.71%
COc1cccc(-c2nc(C(N)=O)c3[nH]c(=O)n(-c4ccccc4)c3n2)c1OC | -8.87% | -8.02% | -4.58% | 99.4% | 95.9% | 3.04% | -0.2%
Cn1nc(-c2ccc(Cl)cc2)c2cc(C(=O)NCCCN3CCOCC3)sc21 | -3.37% | 5.94% | -7.82% | 4.12% (active) | 5.19% (active) | -0.235% | -0.16%

Structure (SMILES) | growth inhibition [1] | growth inhibition [2] | viability increase [3] | viability [4] | viability [5] | inhibition [6] | RAM network inhibition [7]
COc1ccc(CN2CCCCC2C(=O)Nc2ccc(OC)c(OC)c2)cc1OC (centres undefined) | -10.9% | -12.6% | -1.88% | 95.8% | 93.3% | 0.01% | 0.21%
COc1cccc(N(CC(=O)Nc2cccc(C(C)=O)c2)S(C)(=O)=O)c1 | -9.21% | -2.52% | -0.61% | 101% | 93.7% | 1.08% | 5.87%
Cn1c(=O)[nH]c(=O)c2c1nc(N1CCCC1)n2CC(O)COc1ccccc1 (centres undefined) | -10.3% | -7.92% | -2.57% | 100% | 102% | 2.5% | 1.94%
CCOC(=O)N1CCN(c2c(N3CCc4ccccc43)c(=O)c2=O)CC1 | -9.63% | 14.6% | -1.52% | 105% | 100% | 2.05% | -0.74%
COc1ccccc1N(C(=O)NCc1ccccc1)C1=NCC(C)S1 (centres undefined) | -16% | -11.9% | -3.44% | 93.4% | 89.2% | 2.22% | 7.42%
Cc1nnc(-c2ccccc2)c[n+]1[O-] | -6.06% | -14.7% | -2.16% | 101% | 95.2% | 0.98% | 0.63%
C=CCn1c(C(C)NC(=O)CCC)nc2ccccc21 (centres undefined) | 0.415% | 7.8% | -0.88% | 104% | 93.9% | 1.11% | -0.02%
O=C(Cn1cnc2c(cnn2-c2ccccc2)c1=O)c1ccc(Cl)cc1 | -3.83% | -12.3% | 1.75% | 94.3% | 90.2% | 0.5% | 3.34%
Cc1cccc(OCC(=O)NCc2ccncc2)c1C | -7.54% | -7.64% | -1.63% | 99.4% | 104% | 0.525% | 4.22%
COc1ccc(C(=O)NCC(c2cccnc2)N2CCN(c3ccc(F)cc3)CC2)cc1OC (centres undefined) | -12.2% | -0.995% | -3.89% | 88.9% | 80.8% | 1.82% | 4.32%
O=C(c1ccccc1F)N1CCN=C1SCc1cccnc1 | -22.1% | 1.65% | -1.2% | 96.8% | 99.8% | 0.695% | 4.47%
CCOc1ccc(-c2cc(NC(=O)Cn3ncc4c3-c3ccccc3OC4)on2)cc1OCC | -7.96% | -3.25% | 1.4% | 98.8% | 91.2% | 1.22% | -0.17%
O=S(=O)(NCC(c1cccnc1)N1CCN(Cc2ccccc2)CC1)c1ccccc1 (centres undefined) | -10% | -15.8% | -2.02% | 101% | 92.8% | 1.57% | 0.96%
CCCNC(=O)N1CCN(c2nc(C(C)C)c3c(c2C#N)CC(C)(C)OC3)CC1 | -12.9% | -6.2% | 2.34% | 68.8% | 61.5% | 2.17% | 8.42%
Cn1nc(-c2ccc(Cl)cc2)c2cc(C(=O)NCC3CCCO3)sc21 (centres undefined) | 1.54% | 17.7% | -5.84% | 65.9% | 60.2% | -0.13% | -2.54%
Cc1cc2ccccc2n1CCNC(=O)c1cccs1 | 0.02% | 7.93% | -2.29% | 92.6% | 91.4% | 1.69% | 3.36%
